The values below come from ChEMBL document CHEMBL1144254, “Synthesis and SAR of novel 4,5-diarylimidazolines as potent P2X7 receptor antagonists” (Bioorg Med Chem Lett, 2005).

The assay has as its system U373 MG. Briefly: Inhibitory concentration against YOPRO-1 dye uptake in U373MG cells stably expressing human P2X purinoceptor 7 using fluorescence assay. Type of assay: functional, cell-based, U-373MG ATCC. Summed up:
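U373 cells stably expressing human P2X7 were grown overnight on collagen-coated plates at 35,000 cells/well. They were then preincubated 20 min at 37°C with increasing compound concentrations, in duplicate, in Mg²⁺/Ca²⁺-free HBSS. YO-PRO-1 iodide and then Bz-ATP were added, followed by 1.5 h at 37°C. Fluorescence was read at 485/530 nm against a no-compound control, and IC50 came from a nonlinear sigmoidal fit; means of duplicates, one or two experiments.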

On to `Clc1ccccc1CCC1=N[C@H](c2ccccc2)[C@H](c2ccccc2)N1`, for which the IC50 (as a rule, the concentration that inhibits the measured activity by half) was found to be 70 nM. For `c1ccc(C(CC2=N[C@H](c3ccccc3)[C@H](c3ccccc3)N2)c2ccccc2)cc1` the value was 320 nM; for `Cc1ccccc1CCC1=N[C@H](c2ccccc2)[C@H](c2ccccc2)N1`, 70 nM. As for `Cc1ccccc1CC1=N[C@H](c2ccccc2)[C@H](c2ccccc2)N1`, the figure is 320 nM; as for `c1ccc([C@H]2N=C(C3Cc4ccccc4C3)N[C@H]2c2ccccc2)cc1`, 50 nM; as for `C[C@H](C1=N[C@H](c2ccccc2)[C@H](c2ccccc2)N1)c1ccccc1`, 110 nM. For `c1ccc([C@H]2C[C@@H]2C2=N[C@H](c3ccccc3)[C@H](c3ccccc3)N2)cc1` the value was over 1000 nM; for `c1ccc(CCCCC2=N[C@H](c3ccccc3)[C@H](c3ccccc3)N2)cc1`, 610 nM.

`Cc1ccc(CC2=N[C@H](c3ccccc3)[C@H](c3ccccc3)N2)cc1` came in with an IC50 of 80 nM. For `c1ccc([C@H]2N=C(CC3Cc4ccccc4C3)N[C@H]2c2ccccc2)cc1` the value was 240 nM; for `Fc1ccc(CCC2=N[C@H](c3ccccc3)[C@H](c3ccccc3)N2)cc1F`, 120 nM. For `Clc1ccccc1CC1=N[C@H](c2ccccc2)[C@H](c2ccccc2)N1` the value was 160 nM. As for `Clc1cccc(CCC2=N[C@H](c3ccccc3)[C@H](c3ccccc3)N2)c1`, the figure is 120 nM; as for `CC(Cc1ccccc1)C1=N[C@H](c2ccccc2)[C@H](c2ccccc2)N1` (some centres not stated), 570 nM; as for `Fc1cccc(CCC2=N[C@H](c3ccccc3)[C@H](c3ccccc3)N2)c1`, 40 nM. For the molecule `C[C@@H](CC1=N[C@H](c2ccccc2)[C@H](c2ccccc2)N1)c1ccccc1`, half-maximal inhibition (IC50) was put at 30 nM. This IC50 and that of the molecule before are within 1.5-fold of each other.

In turn, `CC(C)(CC1=N[C@H](c2ccccc2)[C@H](c2ccccc2)N1)c1ccccc1` displayed an IC50 of 10 nM. As for `Cc1ccc(CCC2=N[C@H](c3ccccc3)[C@H](c3ccccc3)N2)cc1`, the figure is 2190 nM; as for `Fc1ccc(CC2=N[C@H](c3ccccc3)[C@H](c3ccccc3)N2)cc1`, 80 nM; as for `Clc1ccc(CC2=N[C@H](c3ccccc3)[C@H](c3ccccc3)N2)cc1`, 270 nM. For `COc1ccccc1CCC1=N[C@H](c2ccccc2)[C@H](c2ccccc2)N1`, it took 830 nM to reach half-maximal inhibition (IC50). This IC50 is about 3.1-fold higher than that of the molecule before. For `Fc1cccc(CC2=N[C@H](c3ccccc3)[C@H](c3ccccc3)N2)c1` the value was 80 nM; for `COc1ccc(CCC2=N[C@H](c3ccccc3)[C@H](c3ccccc3)N2)cc1`, over 3000 nM; for `c1ccc(CCC2=N[C@H](c3ccccc3)[C@H](c3ccccc3)N2)cc1`, 80 nM. For `COc1ccc(CCC2=N[C@H](c3ccccc3)[C@H](c3ccccc3)N2)cc1OC` the value was over 3000 nM; for `FC(F)(F)c1ccc(CC2=N[C@H](c3ccccc3)[C@H](c3ccccc3)N2)cc1`, 400 nM. For `Clc1cccc(CC2=N[C@H](c3ccccc3)[C@H](c3ccccc3)N2)c1` the value was 30 nM; for `Fc1ccc(CC2=N[C@H](c3ccccc3)[C@H](c3ccccc3)N2)cc1F`, 30 nM; for `Fc1ccc(CCC2=N[C@H](c3ccccc3)[C@H](c3ccccc3)N2)cc1`, 220 nM. As to `c1ccc(CCCC2=N[C@H](c3ccccc3)[C@H](c3ccccc3)N2)cc1`, the IC50 amounted to 540 nM.

`c1ccc(C2=N[C@@H](c3ccccc3)[C@@H](c3ccccc3)N2)cc1` returned an IC50 of 3800 nM.

Turning to `COc1cccc(CC2=N[C@H](c3ccccc3)[C@H](c3ccccc3)N2)c1OC`, the IC50 is over 3000 nM. As for `Fc1ccccc1CC1=N[C@H](c2ccccc2)[C@H](c2ccccc2)N1`, the figure is 580 nM. `Clc1ccc(CCC2=N[C@H](c3ccccc3)[C@H](c3ccccc3)N2)cc1Cl` displayed an IC50 of 1400 nM. As for `Clc1ccc(CCC2=N[C@H](c3ccccc3)[C@H](c3ccccc3)N2)cc1`, the figure is over 1000 nM; as for `Fc1ccccc1CCC1=N[C@H](c2ccccc2)[C@H](c2ccccc2)N1`, 160 nM; as for `Fc1cccc(CC2=N[C@H](c3ccccc3)[C@H](c3ccccc3)N2)c1F`, 930 nM.
